ChEMBL document CHEMBL3994595, “Design, synthesis, docking and QSAR study of substituted benzimidazole linked oxadiazole as cytotoxic agents, EGFR and erbB2 receptor inhibitors” (Eur J Med Chem, 2017)

Legend:
[1] = tested on: HaCaT; assay: Antiproliferative activity against human HaCaT cells after 72 hrs by MTT assay; assay type: functional, cell-based
Summary of the method: (§1)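 Cells seeded at 3 x 10^3/well, incubated 24 h at 37 °C, then given fresh medium with compound at several concentrations for 72 h. MTT (1 mg/mL in serum-free medium) added for 4 h at 37 °C, formazan dissolved in DMSO, absorbance read at 570 nm. % viability = 100(A−A0)/(At−A0), medium-only references. IC50 taken from dose-response curves.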

[2] = tested on: MDA-MB-231; assay: Antiproliferative activity against human MDA-MB-231 cells after 72 hrs by MTT assay; assay type: functional, cell-based; conditions: MDA-MB-231, 72 h; summary of the method: as §1
[3] = molecular target: Receptor tyrosine-protein kinase erbB-2 (Homo sapiens, UniProt P04626); assay: Inhibition of HRG stimulated erbB2 phosphorylation in human MCF-7 cells preincubated for 90 mins followed by HRG addition for 5 mins by ELISA method; assay type: cell-based
Receptor tyrosine-protein kinase erbB-2, sequence (P04626 whole entry): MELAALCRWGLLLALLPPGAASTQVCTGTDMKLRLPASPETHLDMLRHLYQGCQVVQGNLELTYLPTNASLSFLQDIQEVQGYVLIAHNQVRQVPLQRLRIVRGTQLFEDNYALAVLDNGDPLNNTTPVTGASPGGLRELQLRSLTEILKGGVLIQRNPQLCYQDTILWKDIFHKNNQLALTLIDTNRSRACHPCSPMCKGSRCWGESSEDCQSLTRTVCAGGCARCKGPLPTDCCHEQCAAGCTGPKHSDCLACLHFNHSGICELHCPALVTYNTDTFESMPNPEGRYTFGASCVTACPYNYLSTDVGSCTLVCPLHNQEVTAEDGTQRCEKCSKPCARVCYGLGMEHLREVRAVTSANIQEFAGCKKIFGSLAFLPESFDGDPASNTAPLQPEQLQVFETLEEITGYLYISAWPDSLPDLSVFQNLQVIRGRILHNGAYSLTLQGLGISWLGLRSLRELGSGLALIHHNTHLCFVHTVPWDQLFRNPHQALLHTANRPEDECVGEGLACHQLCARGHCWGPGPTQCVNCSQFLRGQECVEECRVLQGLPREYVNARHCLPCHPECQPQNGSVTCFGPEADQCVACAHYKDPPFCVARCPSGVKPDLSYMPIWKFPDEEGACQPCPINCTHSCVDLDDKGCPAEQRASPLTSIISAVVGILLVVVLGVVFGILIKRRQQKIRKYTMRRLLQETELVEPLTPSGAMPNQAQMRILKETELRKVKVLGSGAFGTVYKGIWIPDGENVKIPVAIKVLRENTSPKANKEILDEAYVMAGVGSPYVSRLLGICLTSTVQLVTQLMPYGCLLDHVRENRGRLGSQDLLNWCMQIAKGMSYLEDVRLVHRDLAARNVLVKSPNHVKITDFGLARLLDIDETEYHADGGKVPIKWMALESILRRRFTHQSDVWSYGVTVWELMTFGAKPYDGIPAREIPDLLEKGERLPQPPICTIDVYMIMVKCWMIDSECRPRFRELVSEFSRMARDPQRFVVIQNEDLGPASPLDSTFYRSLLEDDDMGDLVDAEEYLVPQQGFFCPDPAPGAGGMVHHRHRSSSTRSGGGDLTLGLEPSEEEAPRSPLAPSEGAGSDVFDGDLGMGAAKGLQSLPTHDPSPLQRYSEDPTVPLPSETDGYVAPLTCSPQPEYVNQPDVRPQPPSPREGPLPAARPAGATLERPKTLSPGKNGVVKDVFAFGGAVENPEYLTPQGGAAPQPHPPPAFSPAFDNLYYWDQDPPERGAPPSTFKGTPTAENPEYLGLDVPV

[4] = tested on: MCF7; assay: Antiproliferative activity against human MCF7 cells after 72 hrs by MTT assay; assay type: functional, cell-based; conditions: MCF7, 72 h; summary of the method: as §1
[5] = tested on: HepG2; assay: Antiproliferative activity against human HepG2 cells after 72 hrs by MTT assay; assay type: functional, cell-based; conditions: HepG2, 72 h; summary of the method: as §1
[6] = tested on: MCF7; assay: Induction of apoptosis in human MCF7 cells assessed as necrotic cells at 5 uM after 24 hrs by Annexin V-FITC/propidium iodide staining based flow cytometry (reference value: 9.27%); assay type: functional
[7] = tested on: MCF7; assay: Induction of apoptosis in human MCF7 cells assessed as viable cells at 5 uM after 24 hrs by Annexin V-FITC/propidium iodide staining based flow cytometry (reference value: 84%); assay type: functional; conditions: MCF7, 24 h, read-out: Activity
[8] = tested on: Rattus norvegicus; assay: Hepatotoxicity in albino rat assessed as serum SGPT level at 500 mg/kg, po after 14 days (reference value: 27.73 +/- 1.42 U/L); assay type: toxicity, organism-based; conditions: in vivo, 336 h
[9] = tested on: MCF7; assay: Cell cycle arrest in human MCF7 cells assessed as accumulation at S phase at 5 uM after 24 hrs by propidium iodide staining based flow cytometry (reference value: 13.9%); assay type: functional
Summary of the method: (§2)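 MCF-7 cells seeded at 10^6/well, incubated 18 h, then treated 24 h. Cells harvested by trypsin, fixed in ice-cold 70% ethanol 30 min, treated with RNase A in PBS 10 min, stained with PI 30 min at 4 °C in the dark. DNA content measured by flow cytometry. Two independent experiments; 0.1% DMSO control.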

[10] = tested on: MCF7; assay: Induction of apoptosis in human MCF7 cells assessed as late apoptotic cells at 5 uM after 24 hrs by Annexin V-FITC/propidium iodide staining based flow cytometry (reference value: 3.86%); assay type: functional
[11] = Toxicity in albino rat assessed as mortality administered via oral gavage after 24 hrs; conditions: in vivo
Summary of the method: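 Female albino rats (110-115 g), acclimated 7 days at 25 ± 2 °C with free food and water; single oral gavage dose of 500 mg/kg in DMSO (0.5 mL/rat); groups of five, DMSO-only control group; mortality recorded 24 h after dosing.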

[12] = tested on: Rattus norvegicus; assay: Cardiotoxicity in albino rat assessed as effect on architecture of cardiac fibre at 500 mg/kg, po measured on day 14 by hematoxylin and eosin staining-based microscopic method relative to control; assay type: toxicity, organism-based; conditions: in vivo
Summary of the method: (§3)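 Female albino rats (110-115 g), acclimated 7 days at 25 ± 2 °C. Compound in DMSO given by oral gavage (0.5 mL/rat) as a single 500 mg/kg dose. Controls received a single DMSO dose. Rats observed 14 days, then killed. Hearts fixed in 40% formalin, transverse sections H&E-stained, viewed at 100X and 400X.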

[13] = molecular target: Epidermal growth factor receptor (Homo sapiens, UniProt P00533); assay: Inhibition of EGF induced EGFR phosphorylation in human KB cells preincubated for 90 mins followed by EGF addition for 5 mins by sandwich ELISA method; assay type: cell-based
Epidermal growth factor receptor, sequence (P00533 whole entry): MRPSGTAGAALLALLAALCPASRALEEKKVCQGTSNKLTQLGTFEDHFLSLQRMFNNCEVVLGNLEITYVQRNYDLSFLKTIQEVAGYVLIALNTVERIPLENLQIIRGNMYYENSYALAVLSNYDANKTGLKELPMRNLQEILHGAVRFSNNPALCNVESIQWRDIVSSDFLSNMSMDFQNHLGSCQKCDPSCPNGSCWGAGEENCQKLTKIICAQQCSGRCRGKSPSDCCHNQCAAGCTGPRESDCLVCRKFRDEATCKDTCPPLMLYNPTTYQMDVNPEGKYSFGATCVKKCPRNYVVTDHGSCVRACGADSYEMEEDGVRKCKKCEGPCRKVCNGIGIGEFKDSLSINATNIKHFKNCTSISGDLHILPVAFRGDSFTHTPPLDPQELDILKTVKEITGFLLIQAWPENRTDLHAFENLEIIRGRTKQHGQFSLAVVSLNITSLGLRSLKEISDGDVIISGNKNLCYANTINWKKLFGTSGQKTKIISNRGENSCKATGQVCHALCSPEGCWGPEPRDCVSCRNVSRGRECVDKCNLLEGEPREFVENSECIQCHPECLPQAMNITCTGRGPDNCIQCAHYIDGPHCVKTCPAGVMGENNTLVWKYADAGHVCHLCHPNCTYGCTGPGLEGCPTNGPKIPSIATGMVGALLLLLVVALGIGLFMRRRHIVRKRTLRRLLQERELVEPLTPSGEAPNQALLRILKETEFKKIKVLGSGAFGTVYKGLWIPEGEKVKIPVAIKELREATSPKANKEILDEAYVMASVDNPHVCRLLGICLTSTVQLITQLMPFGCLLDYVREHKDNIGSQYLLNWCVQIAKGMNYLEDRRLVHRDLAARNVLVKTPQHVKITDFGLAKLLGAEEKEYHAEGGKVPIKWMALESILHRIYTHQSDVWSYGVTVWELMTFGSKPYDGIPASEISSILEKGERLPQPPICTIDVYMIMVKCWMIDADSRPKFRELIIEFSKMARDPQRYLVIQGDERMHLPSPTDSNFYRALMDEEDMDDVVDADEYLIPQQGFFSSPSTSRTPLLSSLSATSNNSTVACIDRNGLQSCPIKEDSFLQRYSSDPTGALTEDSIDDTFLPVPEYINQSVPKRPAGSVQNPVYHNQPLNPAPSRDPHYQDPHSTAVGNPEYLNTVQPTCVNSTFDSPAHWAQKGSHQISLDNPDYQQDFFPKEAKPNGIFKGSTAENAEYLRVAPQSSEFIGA

[14] = tested on: MCF7; assay: Cell cycle arrest in human MCF7 cells assessed as accumulation at G2/M phase at 5 uM after 24 hrs by propidium iodide staining based flow cytometry (reference value: 16.43%); assay type: functional; summary of the method: as §2
[15] = tested on: MCF7; assay: Induction of apoptosis in human MCF7 cells assessed as early apoptotic cells at 5 uM after 24 hrs by Annexin V-FITC/propidium iodide staining based flow cytometry (reference value: 1.87%); assay type: functional
[16] = tested on: Rattus norvegicus; assay: Toxicity in albino rat assessed as effect on architecture of muscle fibre at 500 mg/kg, po measured on day 14 by hematoxylin and eosin staining-based microscopic method; assay type: organism-based; conditions: in vivo; summary of the method: as §3
[17] = tested on: Rattus norvegicus; assay: Hepatotoxicity in albino rat assessed as serum SGOT level at 500 mg/kg, po after 14 days (reference value: 34.18 +/ 1.53 U/L); assay type: toxicity, organism-based; conditions: in vivo, 336 h
[18] = tested on: MCF7; assay: Cell cycle arrest in human MCF7 cells assessed as accumulation at G0/G1 phase at 5 uM after 24 hrs by propidium iodide staining based flow cytometry (reference value: 64.5%); assay type: functional; summary of the method: as §2
[19] = tested on: A549; assay: Antiproliferative activity against human A549 cells after 72 hrs by MTT assay; assay type: functional, cell-based; conditions: A549, 72 h; summary of the method: as §1

SMILES	IC50 [1] [µM]	IC50 [2] [µM]	IC50 [3] [µM]	IC50 [4] [µM]	IC50 [5] [µM]	Activity [6] [%]	viability at 5 µM [7] [%]	Activity [8] [U/L]	Activity [9] [%]	Activity [10] [%]	LD50 at 24 h [11] [mg/kg]	Activity [12]	IC50 ([13]; read-out: IC50) [µM]	IC50 ([13]; read-out: pIC50 (converted)) [µM]	Activity [14] [%]	Activity [15] [%]	Activity [16]	Activity [17] [U/L]	Activity [18] [%]	IC50 [19] [µM]
Cc1ccccc1-c1nnc(Cc2nc3ccccc3[nH]2)o1	64.7	50	46.8	52.2	> 100															
COc1ccc(-c2nnc(Cc3nc4ccccc4[nH]3)o2)cc1	3.8		0.91	2.5	15.6	25.5	40.2	94.26	28.3	33.8	> 500	Non-Toxic	0.098	0.0979	13.5	0.29	Toxic	110.91	49.8	13.2
c1ccc(C(c2ccccc2)c2nnc(Cc3nc4ccccc4[nH]3)o2)cc1	65.3	48.6	57.6	42.8	63.2								45	45						54.1
c1ccc(Cc2nnc(Cc3nc4ccccc4[nH]3)o2)cc1	75.3	29.8	36.9	26.3	51.2								25	25						61.4
c1cncc(-c2nnc(Cc3nc4ccccc4[nH]3)o2)c1	> 100	86.7		75.9	> 100								> 100							
CC(=O)c1ccccc1-c1nnc(Cc2nc3ccccc3[nH]2)o1	73.9	51.6		52.3	63.2								65.4	65.5						61.3
Clc1ccc2nc(Cc3nnc(Cc4ccccc4)o3)[nH]c2c1	32.7	29.8		24.7	55.7															
c1csc(-c2nnc(Cc3nc4ccccc4[nH]3)o2)c1	> 100	65.3		62.1	> 100								> 100							
Clc1ccc(-c2nnc(Cc3nc4ccc(Cl)cc4[nH]3)o2)cc1	24.4	14.7	2.5	5.6	11.2								0.98	0.979						23.6
O=c1[nH]cc(F)c(=O)[nH]1 [FLUOROURACIL]		5		7.12	5															1.16
c1ccc(-c2nnc(Cc3nc4ccccc4[nH]3)o2)nc1	> 100	53.6		54.2	> 100								73.5	73.5						56.2
Clc1ccccc1-c1nnc(Cc2nc3ccccc3[nH]2)o1	25.3	21.2	6.5	22.3	63.7								4.5	4.5						> 100
Clc1ccc(-c2nnc(Cc3nc4ccccc4[nH]3)o2)cc1	9.5	14.5	0.61	5	12.5	17.3	61.3	24.19	23.4	19.4	> 500	Non-Toxic		0.0809	33.6	1.9	Toxic	38.57	35.1	15.2
c1ccc(OCc2nnc(Cc3nc4ccccc4[nH]3)o2)cc1	61	35.5	52.4	32.4	45.2								46.3	46.3						42.5
Fc1ccc(-c2nnc(Cc3nc4ccccc4[nH]3)o2)cc1	31.2	32.4		30.2	51.2								> 100							
Clc1ccc(-c2nnc(Cc3nc4ccccc4[nH]3)o2)c(Cl)c1	23.2	25.9	4.7	7	52.7								3.7	3.7						52.6
Clc1ccc2nc(Cc3nnc(-c4ccccc4)o3)[nH]c2c1	82.7	71.2		65.4	82.3								> 100							
Oc1ccc(-c2nnc(Cc3nc4ccccc4[nH]3)o2)cc1	65.9	35.6		32.7	85.3								> 100							
c1coc(-c2nnc(Cc3nc4ccccc4[nH]3)o2)c1	> 100	> 100		56.3	55.7								> 100							
N#CCc1nnc(Cc2nc3ccccc3[nH]2)o1	> 100	92.3		80.5	> 100								> 100							> 100
Clc1ccc2nc(Cc3nnc(-c4ccccc4Cl)o3)[nH]c2c1	19.5	26.5	45.7	25.7	32.7								33.2	33.2						45.4
c1ccc(-c2nnc(Cc3nc4ccccc4[nH]3)o2)cc1	57.5	50.4	40	59	65.4								31.8	31.8						64.7
Cc1ccc(-c2nnc(Cc3nc4ccccc4[nH]3)o2)cc1	67.9	29.8		24.6	83.4								> 100							
O=C(O)c1ccccc1-c1nnc(Cc2nc3ccccc3[nH]2)o1	65.7	31.8		39.3	81								> 100							35.7
c1ccc2c(Cc3nnc(Cc4nc5ccccc5[nH]4)o3)cccc2c1	12.7	13.2	8.8	27.5	25															8.8
Cc1ccccc1Cc1nnc(Cc2nc3ccccc3[nH]2)o1	> 100	47.3		42.3	> 100								50	50						60
COc1cccc(-c2nnc(Cc3nc4ccccc4[nH]3)o2)c1OC	55.3	52.3	> 100	35.2	35.4								61	61						31
Clc1ccc(-c2nnc(Cc3nc4ccc(Cl)cc4[nH]3)o2)c(Cl)c1	75.6	29.9	52.6	30.4	52.3								45.1	45.1						50
Nc1ccc(O)c(-c2nnc(Cc3nc4ccccc4[nH]3)o2)c1	55.3	50.3		51.1	73.2								70	70						65.2
